Screens: PubChem BioAssay, The Scripps Research Institute Molecular Screening Center
ABHD4 inh = ABHD4 inhibitors, primary screen, biochemical, fluorescence polarization, mouse; actives 0.54% (n = 370,000); purified mABHD4, FP-Rh probe fluorescence polarization; AID 720543, 2013; (Lyso)-N-acylphosphatidylethanolamine lipase (Mus musculus), Q8VD66; inhibition, % at 8.92 µM;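 active means inhibition exceeding the mean over every tested compound plus 3 SD, cut at about 30% in these data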;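 further: 0% = plate median of compound wells and 100% = S159A mutant with DMSO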
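Test system: mouse ABHD4 enzyme, wild type. Reagent: FP-Rh fluorescent activity-based probe, added after compound pre-incubation. Timing: pre-incubation 45 min, probe exposure 60 min, at 25 °C. Technique: FP readout, ex 525 nm / em 598 nm. Benchmarks: high control S159A mutant with DMSO, low control median of compound wells.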
HTRA1 inhibitor = HTRA1 serine protease inhibitors, primary screen, biochemical, fluorescence polarization, HTS; recombinant HTRA1, FP-rhodamine activity-based probe; actives 0.5% (n = 340,000); inhibition, % at 5.96 µM; Q92743; in the data active means inhibition above about 36%;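 further: 0% = enzyme with DMSO and 100% = wells lacking enzyme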
Target sequence (Q92743 whole entry, looked up): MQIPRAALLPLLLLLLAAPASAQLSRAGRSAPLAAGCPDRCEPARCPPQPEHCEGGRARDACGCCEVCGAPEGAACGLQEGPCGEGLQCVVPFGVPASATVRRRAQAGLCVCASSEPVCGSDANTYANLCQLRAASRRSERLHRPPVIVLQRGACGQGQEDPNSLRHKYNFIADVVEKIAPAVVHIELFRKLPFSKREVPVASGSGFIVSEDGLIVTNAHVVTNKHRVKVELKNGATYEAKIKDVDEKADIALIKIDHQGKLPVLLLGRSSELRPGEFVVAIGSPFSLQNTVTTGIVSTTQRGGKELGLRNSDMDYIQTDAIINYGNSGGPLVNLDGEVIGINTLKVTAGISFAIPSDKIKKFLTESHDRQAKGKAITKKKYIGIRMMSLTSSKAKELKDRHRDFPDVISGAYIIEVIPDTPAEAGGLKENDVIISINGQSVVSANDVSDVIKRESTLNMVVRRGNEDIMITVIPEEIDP
PAFAH2 FP inh = PAFAH2 enzyme inhibitors, primary screen, biochemical, fluorescence polarization, human. recombinant PAFAH2, FP-rhodamine activity probe. inhibition, % at 3.39 µM. actives 0.99% (n = 340,000). AID 492956, 2010;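 active means inhibition above the mean over all tested compounds plus 3 SD, cut at about 30% in these data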;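 further: inhibitors block probe labeling of enzyme so polarization drops; 0% = enzyme with DMSO and 100% = wells lacking PAFAH2 protein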
PAFAH1B2 FP inh = PAFAH1B2 enzyme inhibitors, primary screen, biochemical, fluorescence polarization, human; Platelet-activating factor acetylhydrolase IB subunit alpha2 (Homo sapiens), P68402; recombinant PAFAH1B2, FP-rhodamine activity probe; inhibition, % at 3.39 µM; actives 1.2% (n = 340,000);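 active means inhibition above the mean of all tested compounds plus 3 SD, cut at about 24% in these data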;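 further: 0% = enzyme with DMSO and 100% = wells lacking PAFAH1B2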
PAFAH1B3 FP inh = PAFAH1B3 enzyme inhibitors, primary screen, biochemical, fluorescence polarization, human; Platelet-activating factor acetylhydrolase IB subunit alpha1 (Homo sapiens), Q15102; actives 0.28% (n = 340,000); recombinant PAFAH1B3, FP-rhodamine probe; inhibition, % at 3.39 µM;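 active means inhibition above the screen-wide average of all tested compounds plus 3 SD, cut at about 25% in these data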;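 further: 0% = enzyme with DMSO only and 100% = wells lacking PAFAH1B3 protein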
pPAFAH inh = pPAFAH enzyme inhibitors, primary screen, biochemical, fluorescence polarization, human; Platelet-activating factor acetylhydrolase (Homo sapiens), Q13093; recombinant pPAFAH, FP-rhodamine probe fluorescence polarization; inhibition, % at 3.39 µM; actives 1.5% (n = 330,000); AID 463082, 2010;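 active means inhibition above the mean inhibition across the screen plus 3 SD, cut at about 25% in these data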;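 further: inhibitors block binding of the rhodamine activity-based probe so polarization drops; 0% = enzyme with DMSO and 100% = wells lacking pPAFAH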
mABHD4 conf = ABHD4 inhibitors, retest, confirmation, biochemical, fluorescence polarization, mouse; inhibition, % at 8.92 µM; actives 55% (n = 1,800); AID 720658, 2013; shares compounds with ABHD4 inh; purified mABHD4, FP-Rh probe fluorescence polarization;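 active means mean inhibition across replicates above the hit cutoff set in the primary screen, cut at about 30% in these data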;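 further: 0% = wild-type ABHD4 with DMSO and 100% = catalytically dead S159A mutant with DMSO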
The depositor's hits bear a star; . = not tested or not shown; + = active, no number. In the library only some 2.8% were active in any assay of this set; here they are far more common.

SMILES	ABHD4 inh	HTRA1 inhibitor	PAFAH2 FP inh	PAFAH1B2 FP inh	PAFAH1B3 FP inh	pPAFAH inh	mABHD4 conf
CCOC(=O)c1c(CSc2ccc(C)cc2)n(C)c2cc(Br)c(O)c(CN(C)C)c12	40*	-2	8	17	12	6	23
Cc1cccc2c1c1ccc3c(c1n2C)C(=O)C=CC3=O	48*	31	7	10	20	.	71*
Cc1ccccc1CNC(=O)CN1CCCc2ccccc21	-3	.	.	.	.	.	.
CCC[C@@H](CN1CCC[C@H]1CN1C(N)=NC[C@H]1CC(C)C)N1C[C@@H]([C@H](C)CC)N(CCc2ccc(Cl)c(Cl)c2)C1=N	38*	-1	4	0	10	-3	34*
O=C(C1=C(O)C(=O)N(CCc2ccccc2)C1c1cccs1)c1ccco1 (stereo unspecified)	35*	1	7	5	1	-5	31*
COc1ccc(CCN(Cc2cccs2)S(=O)(=O)c2ccc(F)cc2)cc1OC	-19	.	.	.	.	.	.
Oc1ccc(C=NNc2nc3ccccc3s2)c(O)c1	43*	35	19	17	25	.	36*
Cc1cccn2c(CNCCSc3nccn3C)c(C(=O)N3CCCCC3)nc12	35*	-1	0	0	3	-1	-6
O=C(/C=C/c1ccc([N+](=O)[O-])cc1)/C=C/c1ccco1	39*	33	15	-3	9	62*	33*
CCC(=O)NC1=C(C#N)C2(CCCC2)Cc2ccccc21	4	3	2	19	6	1	.
O=c1c2cc3cc(Cl)ccc3nc2ncn1Cc1ccc(Oc2ccccc2)cc1	5	.	.	.	.	.	.
COc1ccc(-c2ccc(/C=N/NC(=O)Cc3nnc(N)s3)o2)cc1Cl	7	.	.	.	.	24	.
Cc1c(Cl)cccc1N/C(SCC(=O)N1CCCCCC1)=C(/C#N)c1nc2ccccc2s1	35*	-3	-13	-2	-9	-3	34*
CCC[C@@H](CN1CCC[C@H]1CN1C(N)=NC[C@H]1CC(C)C)N1C[C@@H](Cc2ccccc2)N(CCc2ccc(Cl)c(Cl)c2)C1=N	30*	17	-3	1	6	-2	36*
COc1ccc2cc3c(N)c(C(=O)NCc4ccco4)sc3nc2c1	4	-15	10	-1	1	8	.
COc1ccccc1N1C(=O)C(Cl)=C(Nc2ccccc2O)C1=O	31*	9	19	-3	-2	.	16
Cc1ccc(CNc2nc(NCc3ccccc3)nc3ccsc23)c(C)c1	35*	.	.	.	.	.	47*
COc1cc(CNCCO)cc(Br)c1OCc1ccccc1Cl	10	4	1	-2	-6	12	.
Cc1nn(-c2ccccc2)c2c1C(c1ccco1)C(C#N)=C(N)O2 (stereo unspecified)	13	3	2	0	-5	5	.
Oc1ccc(NC(=S)Nc2ccc(F)cc2)cc1	33*	16	0	4	11	9	3
C/C(=N\Nc1ccc(S(=O)(=O)Nc2ccccc2)cc1[N+](=O)[O-])c1ccncc1	5	.	.	.	.	14	.
COc1cccc(CC(=O)OCC(=O)NC2(C#N)CCCC2)c1	0	4	3	3	6	2	.
COC(=O)[C@]12C[C@H](CC(=O)NCC34CC5CC(CC(C5)C3)C4)C(=O)N(CCc3ccc(OC)c(OC)c3)C1=C[C@H](COCc1ccccc1)O[C@@H]2C	2	.	.	.	.	.	.
Nc1ccc2cc3ccc(N)cc3nc2c1	32*	.	.	.	.	.	28
CCOC(=O)c1c(-c2ccc(OC)cc2)oc2ccc(OCC(N)=O)cc12	-7	-16	4	3	-7	4	.
SMILES	ABHD4 inh	HTRA1 inhibitor	PAFAH2 FP inh	PAFAH1B2 FP inh	PAFAH1B3 FP inh	pPAFAH inh	mABHD4 conf
O=C(Cn1cc(SCc2ccc(F)cc2)c2ccccc21)N1CCOCC1	-9	5	2	5	9	12	.
CCc1ccc2c(c1)/C(=C/C(=O)c1cccs1)C(=O)N2	37*	-7	0	5	2	7	56*
NC(CO)C(=O)NNCc1ccc(O)c(O)c1O (stereo unspecified)	37*	7	8	6	19	28*	21
O=C(CCn1nnc2ccccc21)N1CCN(c2ccccc2F)CC1	10	.	.	.	.	.	.
O=C(OC12CCCN(C1)/C(=C/c1ccccc1)C2)c1ccc(Cl)cc1 (stereo unspecified)	-1	.	.	.	.	.	.
COc1ccccc1C1NC(=O)NC(C)=C1C(=O)OC1CCCCC1 (stereo unspecified)	1	8	7	7	0	-2	.
Oc1ccccc1-c1csc(-c2ccccc2)n1	-14	-24	-1	7	-1	-1	.
CCc1ccc2[nH]c(O)c(N=NC3=NC(=O)CS3)c2c1	31*	11	-5	34*	9	24	41*
COc1ccc(/C=N/NC(=O)c2nn(-c3ccccc3)c(=O)c3c(N)scc23)cc1	46*	21	3	5	6	21	27
COC(=O)[C@]12C[C@H](CC(=O)NCc3ccc(C)o3)C(=O)N(CCC3=CCCCC3)C1=C[C@H](C1CCCC1)O[C@@H]2C	4	.	.	.	.	.	.
CCOC(=O)c1ccc(NC(=O)C2(c3ccccc3)CCCC2)cc1	-13	-41	-2	14	-1	-12	.
COc1ccc(-c2nnc(SCC(=O)Nc3ccc4cn[nH]c4c3)n2Cc2ccco2)cc1	-8	.	.	.	.	.	.
NS(=O)(=O)c1ccc(NC2=CC(=O)C(=O)c3ccccc32)cc1	31*	14	13	2	19	18	9
COCc1cc(N2CCN(C(=O)OC(C)(C)C)C[C@@H]2C)ccc1N1CC[C@H](O)C1	35*	.	.	.	.	.	14
CC(=NNc1nc2ccccc2s1)c1ncccn1	35*	16	1	6	15	.	27
O=C(NN=Cc1cc(Br)c(O)c(Br)c1)c1ccccc1NS(=O)(=O)c1cccs1	34*	9	11	4	30*	31*	33*
COc1ccccc1OCCNC(=O)c1ccc2c(c1)OCCO2	31*	2	-2	6	8	19	-2
O=C(NCc1ccc(Cl)cc1)c1cccnc1	-3	1	10	14	-1	0	.
COc1ccc(NC(=O)CCCN2C(=O)/C(=C\c3ccco3)SC2=S)cc1	2	-4	-1	1	6	14	.
